Experimental data reported in ChEMBL document CHEMBL2417469, “Synthesis of novel analogs of 2-pyrazoline obtained from [(7-chloroquinolin-4-yl)amino]chalcones and hydrazine as potential antitumor and antimalarial agents” (Eur J Med Chem, 2013).

Legend:
Assay type in all cases: functional
[1] = tested on: SK-OV-3; test: Cytotoxicity against human SKOV3 cells after 48 hrs by SRB assay; conditions: SK-OV-3, 48 h
Method in brief: (§1)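 NCI 60-cell-line screen. Cells preincubated 24 h at 37 °C, 5% CO2; time-zero plates TCA-fixed. Compounds dissolved in DMSO and tested at five concentrations (100, 10, 1.0, 0.1, 0.01 µM) for 48 h continuous exposure. Adherent cells fixed with cold TCA (10% final), then SRB stained; absorbance at 515 nm. GI50, TGI and LC50 calculated from growth relative to time-zero and untreated controls.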

[2] = tested on: OVCAR-8; test: Cytotoxicity against human OVCAR8 cells after 48 hrs by SRB assay; conditions: OVCAR-8, 48 h; method in brief: as §1
[3] = tested on: PC-3; test: Cytotoxicity against human PC3 cells after 48 hrs by SRB assay; conditions: PC-3, 48 h; method in brief: as §1
[4] = tested on: RXF 393; test: Cytotoxicity against human RXF393 cells after 48 hrs by SRB assay; conditions: RXF 393, 48 h; method in brief: as §1
[5] = tested on: IGROV-1; test: Cytotoxicity against human IGROV1 cells after 48 hrs by SRB assay; conditions: IGROV-1, 48 h; method in brief: as §1
[6] = tested on: HOP-92; test: Cytotoxicity against human HOP92 cells after 48 hrs by SRB assay; conditions: HOP-92, 48 h; method in brief: as §1
[7] = tested on: A498; test: Cytotoxicity against human A498 cells after 48 hrs by SRB assay; conditions: A498, 48 h; method in brief: as §1
[8] = tested on: Hs-578T; test: Cytotoxicity against human Hs578T cells after 48 hrs by SRB assay; method in brief: as §1
[9] = tested on: MCF7; test: Cytotoxicity against human MCF7 cells after 48 hrs by SRB assay; conditions: MCF7, 48 h; method in brief: as §1
[10] = tested on: DU-145; test: Cytotoxicity against human DU145 cells after 48 hrs by SRB assay; conditions: DU-145, 48 h; method in brief: as §1
[11] = tested on: SR; test: Cytotoxicity against human SR cells after 48 hrs by SRB assay
Method in brief: (§2)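 NCI 60-cell screen. Cells grew 24 h (37 °C, 5% CO2) before compound was added. Compounds were in DMSO and diluted in medium with gentamicin, then tested at five levels (100, 10, 1.0, 0.1, 0.01 µM) with 48 h continuous exposure. Adherent cells were fixed with TCA (10% final) and stained with 0.4% SRB, absorbance read at 515 nm. A time-zero plate was included. LC50 is the concentration giving 50% loss of protein relative to time zero.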

[12] = tested on: SNB-19; test: Cytotoxicity against human SNB19 cells after 48 hrs by SRB assay; conditions: SNB-19, 48 h; method in brief: as §2
[13] = tested on: HCT-15; test: Cytotoxicity against human HCT15 cells after 48 hrs by SRB assay; conditions: HCT-15, 48 h; method in brief: as §1
[14] = tested on: MDA-MB-435; test: Cytotoxicity against human MDA-MB-435 cells after 48 hrs by SRB assay; conditions: MDA-MB-435, 48 h; method in brief: as §1
[15] = tested on: KM12; test: Cytotoxicity against human KM12 cells after 48 hrs by SRB assay; conditions: KM12, 48 h; method in brief: as §1
[16] = tested on: CAKI-1; test: Cytotoxicity against human Caki1 cells after 48 hrs by SRB assay; conditions: CAKI-1, 48 h; method in brief: as §1
[17] = tested on: MDA-MB-468; test: Cytotoxicity against human MDA-MB-468 cells after 48 hrs by SRB assay; conditions: MDA-MB-468, 48 h; method in brief: as §1
[18] = tested on: Malme-3M; test: Cytotoxicity against human MALME-3M cells after 48 hrs by SRB assay; method in brief: as §1
[19] = tested on: SF-539; test: Cytotoxicity against human SF539 cells after 48 hrs by SRB assay; conditions: SF-539, 48 h; method in brief: as §1
[20] = tested on: LOX IMVI; test: Cytotoxicity against human LOXIMVI cells after 48 hrs by SRB assay; method in brief: as §1
[21] = tested on: HT-29; test: Cytotoxicity against human HT-29 cells after 48 hrs by SRB assay; conditions: HT-29, 48 h; method in brief: as §1
[22] = tested on: A549; test: Cytotoxicity against human A549/ATCC cells after 48 hrs by SRB assay; conditions: A549, 48 h; method in brief: as §1
[23] = tested on: M14; test: Cytotoxicity against human M14 cells after 48 hrs by SRB assay; conditions: M14, 48 h; method in brief: as §1
[24] = tested on: HCC 2998; test: Cytotoxicity against human HCC2998 cells after 48 hrs by SRB assay; conditions: HCC 2998, 48 h; method in brief: as §1
[25] = tested on: 786-0; test: Cytotoxicity against human 786-0 cells after 48 hrs by SRB assay; conditions: 786-0, 48 h; method in brief: as §1
[26] = tested on: UO-31; test: Cytotoxicity against human UO31 cells after 48 hrs by SRB assay; conditions: UO-31, 48 h; method in brief: as §2
[27] = tested on: CCRF-CEM; test: Cytotoxicity against human CCRF-CEM cells after 48 hrs by SRB assay; method in brief: as §1
[28] = tested on: OVCAR-4; test: Cytotoxicity against human OVCAR4 cells after 48 hrs by SRB assay; conditions: OVCAR-4, 48 h; method in brief: as §1
[29] = tested on: MDA-MB-231; test: Cytotoxicity against human MDA-MB-231 cells after 48 hrs by SRB assay; conditions: MDA-MB-231, 48 h; method in brief: as §1
[30] = tested on: SK-MEL-2; test: Cytotoxicity against human SK-MEL-2 cells after 48 hrs by SRB assay; conditions: SK-MEL-2, 48 h; method in brief: as §1
[31] = tested on: NCI-H226; test: Cytotoxicity against human NCI-H226 cells after 48 hrs by SRB assay; conditions: NCI-H226, 48 h; method in brief: as §1
[32] = tested on: HCT-116; test: Cytotoxicity against human HCT116 cells after 48 hrs by SRB assay; conditions: HCT-116, 48 h; method in brief: as §1
[33] = tested on: UACC-62; test: Cytotoxicity against human UACC62 cells after 48 hrs by SRB assay; conditions: UACC-62, 48 h; method in brief: as §2
[34] = tested on: U-251; test: Cytotoxicity against human U251 cells after 48 hrs by SRB assay; conditions: U-251, 48 h; method in brief: as §2
[35] = tested on: SK-MEL-28; test: Cytotoxicity against human SK-MEL-28 cells after 48 hrs by SRB assay; conditions: SK-MEL-28, 48 h; method in brief: as §1
[36] = tested on: SF-268; test: Cytotoxicity against human SF268 cells after 48 hrs by SRB assay; conditions: SF-268, 48 h; method in brief: as §1
[37] = read-out: LC50 (the source's name)

SMILES: COc1cc(C2CC(c3cccc(Nc4ccnc5cc(Cl)ccc45)c3)=NN2C=O)cc(OC)c1OC (configuration not stated)
- GI50 [1]: 1400 nM
- LC50 (concentration killing 50% of cells) [1]: > 100000 nM
- GI50 [2]: 2060 nM
- LC50 (50% net cell kill) [2]: > 100000 nM
- GI50 [3]: 1460 nM
- LC50 [3]: > 100000 nM
- GI50 [4]: 1540 nM
- LC50 (concentration killing 50% of cells) [4]: 73400 nM
- GI50 [5]: 3290 nM
- LC50 (concentration killing 50% of cells relative to time zero) [5]: > 100000 nM
- GI50 [6]: 2750 nM
- LC50 (concentration killing 50% of cells) [6]: > 100000 nM
- GI50 [7]: 290 nM
- CC50 [7, 37]: > 100000 nM
- GI50 [8]: 680 nM
- LC50 (50% net cell kill) [8]: > 100000 nM
- GI50 [9]: 370 nM
- CC50 [9, 37]: > 100000 nM
- GI50 [10]: 2680 nM
- LC50 (concentration killing 50% of cells) [10]: > 100000 nM
- GI50 [11]: 340 nM
- LC50 [11]: > 100000 nM
- GI50 [12]: 3420 nM
- LC50 [12]: > 100000 nM
- GI50 [13]: 550 nM
- LC50 (concentration killing 50% of cells relative to time zero) [13]: > 100000 nM
- GI50 [14]: 220 nM
- LC50 [14]: > 100000 nM
- GI50 [15]: 500 nM
- LC50 (concentration killing 50% of cells) [15]: > 100000 nM
- GI50 [16]: 550 nM
- LC50 [16]: 12100 nM
- GI50 [17]: 300 nM
- LC50 [17]: 23300 nM
- GI50 [18]: 810 nM
- LC50 [18]: > 100000 nM
- GI50 [19]: 810 nM
- CC50 [19, 37]: 55500 nM
- GI50 [20]: 710 nM
- LC50 [20]: > 100000 nM
- GI50 [21]: 400 nM
- LC50 [21]: 4990 nM
- GI50 [22]: 660 nM
- CC50 [22, 37]: > 100000 nM
- GI50 [23]: 350 nM
- CC50 [23, 37]: 57500 nM
- GI50 [24]: 2160 nM
- LC50 [24]: > 100000 nM
- GI50 [25]: 840 nM
- LC50 [25]: 76300 nM
- GI50 [26]: 1300 nM
- LC50 [26]: > 100000 nM
- GI50 [27]: 650 nM
- LC50 (concentration killing 50% of cells relative to time zero) [27]: > 100000 nM
- GI50 [28]: 1130 nM
- LC50 [28]: > 100000 nM
- GI50 [29]: 1600 nM
- LC50 (concentration killing 50% of cells present at time zero) [29]: > 100000 nM
- GI50 [30]: 730 nM
- LC50 [30]: 50100 nM
- GI50 [31]: 2200 nM
- LC50 (50% lethal concentration) [31]: > 100000 nM
- GI50 [32]: 400 nM
- LC50 [32]: 6710 nM
- GI50 [33]: 720 nM
- CC50 [33, 37]: 84000 nM
- GI50 [34]: 450 nM
- CC50 [34, 37]: > 100000 nM
- GI50 [35]: 1020 nM
- CC50 [35, 37]: 97100 nM
- GI50 [36]: 2550 nM
- LC50 [36]: > 100000 nM
